Results taken from ChEMBL document CHEMBL3271964, “Synthesis and biological activity of new 2-nitroimidazole derivatives” (J Med Chem, 1978).
In brackets after ≈: the same amount, converted by molar mass. Activity calls are given as the source filed them.

How the values were obtained:
[1] = test system: Mycoplasmoides gallisepticum; assay: Antimicrobial activity against Mycoplasma gallisepticum S6 Weybridge by broth dilution method; type: functional
Trichomonas vaginalis [2] = assay: Antimicrobial activity against Trichomonas vaginalis infected in po dosed mouse; type: functional
How it was run: (§1)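 Mice infected subcutaneously, then dosed orally. Vehicle depended on compound: suspension in aqueous 0.75% sodium carboxymethylcellulose, DMF-H₂O, DMF-phosphate buffer pH 7.38, or water. ED₅₀ determined, with metronidazole run in parallel. The relative value is ED₅₀ (test) / ED₅₀ (metronidazole).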

Clostridium perfringens = assay: Antimicrobial activity against Clostridium perfringens ISS 30543 by broth dilution method; type: functional
[3] = Therapeutic index, ratio of LD50 for po dosed mouse to ED50 for Trichomonas vaginalis infected in po dosed mouse; type: organism-based; conditions: in vivo, read-out: Ratio LD50/ED50
How it was run: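 Ratio of two mouse values, both dosed orally. The LD50 comes from acute toxicity, with compounds suspended in aqueous 0.5% Methocel 90-HG. The ED50 comes from subcutaneous T. vaginalis infection treated orally. The ED50 vehicle varied by compound: suspension in aqueous 0.75% sodium carboxymethylcellulose, DMF-H2O, DMF-phosphate buffer pH 7.38, or H2O.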

Trichomonas vaginalis [4] = assay: Antimicrobial activity against Trichomonas vaginalis by broth dilution method; type: functional
Streptococcus pyogenes = assay: Antimicrobial activity against Streptococcus pyogenes C 203 by microtitre method; type: functional
Staphylococcus aureus = assay: Antimicrobial activity against Staphylococcus aureus Tour by microtitre method; type: functional
[5] = Acute toxicity in po dosed mouse; type: organism-based; conditions: in vivo
How it was run: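 Acute toxicity in mice by the oral route. Compounds were given as suspensions in aqueous 0.5% Methocel 90-HG.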

Trichomonas vaginalis [6] = assay: Antimicrobial activity against Trichomonas vaginalis infected in po dosed mouse relative to metronidazole; type: functional; how it was run: as §1
Mus musculus [7] = assay: Toxicity in CF1 mouse assessed as cyanosis at 60 to 600 mg/kg, po by Irwin test; type: organism-based; parameters: dose 60-600 mg/kg, route oral; conditions: in vivo
How it was run: (§2)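 Irwin observational method in male CF1 mice (19–22 g). Oral dosing of a suspension in 0.5% Methocel 90-HG at 10 mL/kg, up to 600 mg/kg; controls received saline. Directly observable behavioural and autonomic changes were scored, with the threshold dose for onset recorded.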

Rattus norvegicus [8] = assay: Effect on pressor response in conscious normotensive rat up to 50 mg/kg; type: functional, organism-based; parameters: dose 50 mg/kg
Rattus norvegicus [9] = assay: Inhibition of carrageenan-induced edema in rat; type: functional, organism-based
Mus musculus [10] = assay: Toxicity in CF1 mouse assessed as reduction in opening of eyelid at 60 to 600 mg/kg, po by Irwin test; type: organism-based; parameters: dose 60-600 mg/kg, route oral; conditions: in vivo; how it was run: as §2
Mus musculus [11] = assay: Toxicity in CF1 mouse assessed as change in sleeping time at 500 mg/kg, po administered 30 mins prior to hexobarbital sodium challenge relative to vehicle-treated control; type: organism-based; parameters: dose 500 mg/kg, route oral; conditions: in vivo, 0.5 h
How it was run: (§3)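 Male CF1 mice (19–22 g), groups of 30, given oral doses as a 0.5% Methocel 90-HG suspension at 10 mL/kg; saline controls (90 animals). Hexobarbital sodium 75 mg/kg ip given 30 min later, at 25–26 °C. Sleeping time given as mean ± SE and as % change vs controls; Dunnett's t test.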

Mus musculus [12] = assay: Toxicity in CF1 mouse assessed as reduction in heart rate at 60 to 600 mg/kg, po by Irwin test; type: organism-based; parameters: dose 60-600 mg/kg, route oral; conditions: in vivo; how it was run: as §2
Mus musculus [13] = assay: Toxicity in CF1 mouse assessed as reduction in body tone at 60 to 600 mg/kg, po by Irwin test; type: organism-based; parameters: dose 60-600 mg/kg, route oral; conditions: in vivo; how it was run: as §2
Mus musculus [14] = assay: Toxicity in CF1 mouse assessed as change in sleeping time at 250 mg/kg, po administered 30 mins prior to hexobarbital sodium challenge relative to vehicle-treated control; type: organism-based; parameters: dose 250 mg/kg, route oral; conditions: in vivo, 0.5 h; how it was run: as §3
Mus musculus [15] = assay: Toxicity in CF1 mouse assessed as ataxia at 60 to 600 mg/kg, po by Irwin test; type: organism-based; parameters: dose 60-600 mg/kg, route oral; conditions: in vivo; how it was run: as §2
Mus musculus [16] = assay: Toxicity in CF1 mouse assessed as reduction in curiosity at 60 to 600 mg/kg, po by Irwin test; type: organism-based; parameters: dose 60-600 mg/kg, route oral; conditions: in vivo; how it was run: as §2
Mus musculus [17] = assay: Toxicity in CF1 mouse assessed as reduction in spontaneous activity at 60 to 600 mg/kg, po by Irwin test; type: organism-based; parameters: dose 60-600 mg/kg, route oral; conditions: in vivo; how it was run: as §2
Mus musculus [18] = assay: Inhibition of strychine sulfate/pentetrazole-induced death in CF1 mouse at 250 to 500 mg/kg, po administered 60 mins prior to strychine sulfate/pentetrazole challenge; type: functional, organism-based
Mus musculus [19] = assay: Toxicity in CF1 mouse assessed as reduction in respiratory rate at 60 to 600 mg/kg, po by Irwin test; type: organism-based; parameters: dose 60-600 mg/kg, route oral; conditions: in vivo; how it was run: as §2
[20] = Solubility of the compound in water; type: physicochemical; conditions: buffer

## Cn1c(C(C)(C)OC(N)=O)cnc1[N+](=O)[O-]
[1]
  MIC: > 100 µg/mL
Trichomonas vaginalis [2]
  ED50: 5.74 mg/kg
Clostridium perfringens
  MIC: 10 µg/mL (≈ 43.8 µM)
[3]
  selectivity ratio: 156
Trichomonas vaginalis [4]
  MIC: 10 µg/mL (≈ 43.8 µM)
Streptococcus pyogenes
  MIC: 100 µg/mL (≈ 438 µM)
Staphylococcus aureus
  MIC: > 100 µg/mL
[5]
  LD50: 900 mg/kg
Trichomonas vaginalis [6]
  Ratio ED50: 0.4

## CC(CO)c1cnc([N+](=O)[O-])n1C (centres undefined)
[1]
  MIC: 50 µg/mL (≈ 270 µM)
Trichomonas vaginalis [2]
  ED50: > 10 mg/kg
Clostridium perfringens
  MIC: 0.8 µg/mL (≈ 4.32 µM)
Trichomonas vaginalis [4]
  MIC: 25 µg/mL (≈ 135 µM)
Streptococcus pyogenes
  MIC: 200 µg/mL (≈ 1080 µM)
Staphylococcus aureus
  MIC: 25 µg/mL (≈ 135 µM)
Trichomonas vaginalis [6]
  Ratio ED50: >0.7

## CCS(=O)(=O)CCn1c([N+](=O)[O-])cnc1C [TINIDAZOLE]
[1]
  MIC: > 300 µg/mL
Trichomonas vaginalis [2]
  ED50: 2.5 mg/kg
Clostridium perfringens
  MIC: 0.3 µg/mL (≈ 1.21 µM)
[3]
  selectivity ratio: 1280
Trichomonas vaginalis [4]
  MIC: 3.1 µg/mL (≈ 12.5 µM)
Streptococcus pyogenes
  MIC: > 300 µg/mL
Staphylococcus aureus
  MIC: 300 µg/mL (≈ 1210 µM)
[5]
  LD50: 3200 mg/kg
Trichomonas vaginalis [6]
  Ratio ED50: 0.43

## Cn1c(C(C)(C)OC(=O)c2ccccc2)cnc1[N+](=O)[O-]
[1]
  MIC: 50 µg/mL (≈ 173 µM)
Trichomonas vaginalis [2]
  ED50: 16.2 mg/kg
Clostridium perfringens
  MIC: 3.1 µg/mL (≈ 10.7 µM)
Trichomonas vaginalis [4]
  MIC: > 100 µg/mL
Streptococcus pyogenes
  MIC: 100 µg/mL (≈ 346 µM)
Staphylococcus aureus
  MIC: 100 µg/mL (≈ 346 µM)
Trichomonas vaginalis [6]
  Ratio ED50: 1.62

## Cn1c(C(C)(C)OC(=O)Oc2ccccc2)cnc1[N+](=O)[O-]
[1]
  MIC: > 100 µg/mL
Mus musculus [7]
  Activity: Toxic
Rattus norvegicus [8]
  Activity: inactive
Rattus norvegicus [9]
  inhibition: inactive
Mus musculus [10]
  Activity: Toxic
Clostridium perfringens
  MIC: 10 µg/mL (≈ 32.8 µM)
Mus musculus [11]
  Activity: 18.1%
Mus musculus [12]
  Activity: Toxic
[3]
  selectivity ratio: 1970
Mus musculus [13]
  Activity: Toxic
Mus musculus [14]
  Activity: 15.5%
Mus musculus [15]
  Activity: Toxic
Mus musculus [16]
  Activity: Toxic
Trichomonas vaginalis [4]
  MIC: 2 µg/mL (≈ 6.55 µM)
Streptococcus pyogenes
  MIC: 100 µg/mL (≈ 328 µM)
Mus musculus [17]
  Activity: Toxic
Staphylococcus aureus
  MIC: 100 µg/mL (≈ 328 µM)
Mus musculus [18]
  inhibition: Active
Mus musculus [19]
  Activity: Toxic
Trichomonas vaginalis [6]
  Ratio ED50: 0.28

## CS(=O)(=O)[O-].Cn1c(C(C)(C)[n+]2ccccc2)cnc1[N+](=O)[O-]
[1]
  MIC: > 100 µg/mL
Trichomonas vaginalis [2]
  ED50: > 40 mg/kg
Clostridium perfringens
  MIC: > 100 µg/mL
[20]
  solubility: soluble
Trichomonas vaginalis [4]
  MIC: > 100 µg/mL
Streptococcus pyogenes
  MIC: > 100 µg/mL
Staphylococcus aureus
  MIC: > 100 µg/mL
Trichomonas vaginalis [6]
  Ratio ED50: >4

## COC(C)(C)c1cnc([N+](=O)[O-])n1C
[1]
  MIC: > 100 µg/mL
Trichomonas vaginalis [2]
  ED50: 8.12 mg/kg
Clostridium perfringens
  MIC: 5 µg/mL (≈ 25.1 µM)
[3]
  selectivity ratio: 99
Trichomonas vaginalis [4]
  MIC: 5 µg/mL (≈ 25.1 µM)
Streptococcus pyogenes
  MIC: > 100 µg/mL
Staphylococcus aureus
  MIC: > 100 µg/mL
[5]
  LD50: 805 mg/kg
Trichomonas vaginalis [6]
  Ratio ED50: 0.81
